The source of these data is ChEMBL document CHEMBL2176917, “Effect of the prosthetic group on the pharmacologic properties of 18F-labeled rhodamine B, a potential myocardial perfusion agent for positron emission tomography (PET)” (J Med Chem, 2012).

The Kp is the ratio of the level in a tissue or fluid to that in plasma or blood.

Molecules are shown by their SMILES.

Series [1] can be described thus: Ratio of drug level in heart to blood in rat at 1.1 to 2.2, iv after 60 mins. Format: ADME, organism-based. To be noted: heart and blood (heart-to-blood ratio). In short, it runs like this:
(§1)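 Five rats per tracer received 1.1–2.2 MBq (30–60 µCi) of the 18F-labeled rhodamine ester in 100 µL 10% EtOH/saline through the tail vein after 0.2 µm filtration. They were killed by CO2 asphyxia at 60 min p.i. Excised tissues were weighed and counted for 18F. %ID/g was calculated against an injectate standard. Heart-to-blood ratios were derived from these values.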

Series [2] has as its system Muscle tissue. Briefly: Biodistribution in rat muscle at 1.1 to 2.2, iv after 60 mins. The settings on record: in vivo, 1 h. Format: ADME, organism-based. In short, it runs like this:
as §1

In series [3] the test system is Rattus norvegicus. In words: Biodistribution in rat gut at 1.1 to 2.2, iv after 60 mins. It counts as ADME, organism-based. To be noted: in vivo, 1 h. In short, it runs like this: as §1
Series [4] concerns Liver. Briefly: Biodistribution in rat liver at 1.1 to 2.2, iv after 60 mins. Format: ADME, organism-based. To be noted: in vivo, 1 h. In short, it runs like this: as §1
Series [5] relates to Blood. Briefly: Biodistribution in rat blood at 1.1 to 2.2, iv after 60 mins. It counts as ADME, organism-based. To be noted: in vivo, 1 h. In short, it runs like this: as §1
The test system of series [6] is Heart. Briefly: Drug uptake in rat heart at 3.7 to 5.6 MBq after 5 mins by PET analysis. To be noted: in vivo. It counts as ADME, tissue-based. In short, it runs like this: (§2)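 Each group of at least five rats was injected with 100 µL of filtered tracer (3.7–5.6 MBq, 100–150 µCi) in 10% EtOH/saline under isoflurane anesthesia (2–4% in air). MicroPET acquisition began as soon as possible after injection and ran 60 min in list mode. Images were reconstructed by 2D OSEM as one 60 min image or six 10 min frames. Time-activity curves for organs were expressed as kBq/cm3.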

Series [7] concerns Kidney. Briefly: Drug excretion in rat kidney at 3.7 to 5.6 MBq after 60 mins by PET analysis. It counts as ADME, tissue-based. To be noted: in vivo, 1 h. In short, it runs like this:
as §2

A short description of series [8]: Drug excretion in rat gut at 3.7 to 5.6 MBq after 60 mins by PET analysis. Format: ADME, tissue-based. The settings on record: in vivo, 1 h. In short, it runs like this:
as §2

For series [9], the system named is Liver. In words: Drug uptake in rat liver at 3.7 to 5.6 MBq after 60 mins by PET analysis. It counts as ADME, tissue-based. To be noted: in vivo, 1 h. In short, it runs like this:
as §2

A short description of series [10]: Drug uptake in rat myocardium at 3.7 to 5.6 MBq after 60 mins by PET analysis. Format: ADME, tissue-based. The settings on record: in vivo, 1 h. In short, it runs like this:
as §2

Series [11] relates to Liver. In words: Drug uptake in rat liver at 3.7 to 5.6 MBq after 5 mins by PET analysis. It counts as ADME, tissue-based. To be noted: in vivo. In short, it runs like this:
as §2

In series [12] the test system is Spleen (mouse). In words: Drug uptake in mouse spleen at 3.7 to 5.6 MBq after 60 mins by PET analysis. To be noted: in vivo, 1 h.
Series [13] relates to Kidney (mouse). Briefly: Drug uptake in mouse kidney at 3.7 to 5.6 MBq after 60 mins by PET analysis. To be noted: in vivo, 1 h.
The test system of series [14] is Intestine (mouse). Briefly: Drug uptake in mouse intestine at 3.7 to 5.6 MBq after 60 mins by PET analysis. To be noted: in vivo, 1 h.
Series [15] has as its system Gall bladder (mouse). Briefly: Drug uptake in mouse gall bladder at 3.7 to 5.6 MBq after 60 mins by PET analysis. The settings on record: in vivo, 1 h.
Series [16] concerns Liver. In words: Drug uptake in rat liver at 3.7 to 5.6 MBq after 30 mins by PET analysis. It counts as ADME, tissue-based. The settings on record: in vivo, 0.5 h. In short, it runs like this:
as §2

Series [17] in a line: Metabolic stability of the compound in human serum at 3.7 to 5.6 MBq after 120 mins. It counts as ADME, cell-free. To be noted: read-out: Stability. In short, it runs like this:
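Tracer (3.7–5.6 MBq) in 20 µL 10% EtOH/PBS was added to 200 µL of mouse, rat or human serum, or to PBS, prewarmed to 37°C, then shaken and incubated at 37°C. At 15, 30, 60 and 120 min, aliquots were quenched with cold ethanol and kept on ice. Samples were filtered (30 kD cutoff, 4°C), diluted with water and analysed by radio-HPLC for intact tracer.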

A short description of series [18]: Metabolic stability of the compound in mouse serum at 3.7 to 5.6 MBq after 120 mins. Format: ADME, cell-free. The settings on record: read-out: Stability. In short, it runs like this: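 Radiotracer (3.7–5.6 MBq) in 10% EtOH/PBS was added to serum pre-equilibrated at 37°C, shaken and incubated at 37°C. Aliquots were taken at 15, 30, 60 and 120 min and quenched with cold absolute EtOH. They were held on ice for 5 min, passed through a 30 kD cutoff filter at 4°C, and the water-diluted filtrate was analysed by radio-HPLC for intact tracer. A PBS incubation ran in parallel.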

For series [19], the system named is Nucleic Acid. In words: Ratio of drug level in heart to bone in rat at 1.1 to 2.2, iv after 60 mins. It counts as ADME, organism-based. To be noted: in vivo, 1 h. In short, it runs like this: (§3)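 Five rats per compound each received 1.1–2.2 MBq of tracer in 10% EtOH/saline by tail vein. They were killed by CO2 at 60 min p.i., and selected tissues were excised, weighed and counted for 18F. %ID/g was calculated against a standard prepared from the injectate. Unpaired two-tailed t test.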

Series [20] concerns Nucleic Acid. In words: Ratio of drug level in heart to liver in rat at 1.1 to 2.2, iv after 60 mins. It counts as ADME, organism-based. To be noted: in vivo, 1 h. In short, it runs like this: as §3
The test system of series [21] is Nucleic Acid. In words: Ratio of drug level in heart to lung in rat at 1.1 to 2.2, iv after 60 mins. The settings on record: in vivo, 1 h. It counts as ADME, organism-based. In short, it runs like this: as §3
The nature of series [22]: Ratio of drug level in heart to blood in Sprague-Dawley rat after 5 mins. It counts as ADME. The settings on record: heart and blood (heart-to-blood ratio).
Series [23] in a line: Ratio of drug level in heart to blood in Sprague-Dawley rat after 60 mins. To be noted: heart and blood (heart-to-blood ratio). It counts as ADME.
In series [24] the test system is Nucleic Acid. In words: Ratio of drug level in heart to liver in Sprague-Dawley rat after 60 mins. It counts as ADME, tissue-based. The settings on record: in vivo, 1 h.
For series [25], the system named is Nucleic Acid. In words: Ratio of drug level in heart to liver in Wistar rat after 60 mins. Format: ADME, tissue-based. The settings on record: in vivo, 1 h.

On to `CCN(CC)c1ccc2c(-c3ccccc3C(=O)OCCOCCOCC[18F])c3ccc(=[N+](CC)CC)cc-3oc2c1.Cc1ccc(S(=O)(=O)[O-])cc1`, for which, in [1], the Kp at 1 h came to 5.4. The Drug uptake in series [2] was 0.32 % ID/g; in series [3] it was 0.44 % ID/g; in series [4] it was 0.25 % ID/g; in series [5], 0.19 % ID/g; in series [6], 16 kBq/cm3; in series [9], “Active”. Also, the Drug uptake entry in [10] is recorded as “Active”; in [11], 15 kBq/cm3; in series [12], “Active”; in series [13], “Active”; in series [14] it was “Active”; in series [15] it was “Active”. Moreover, the Drug excretion result in series [7] and in series [8] was “Active” throughout.
As to `CCN(CC)c1ccc2c(-c3ccccc3C(=O)OCCOCC[18F])c3ccc(=[N+](CC)CC)cc-3oc2c1.Cc1ccc(S(=O)(=O)[O-])cc1`, the Kp at 1 h in series [1] was determined as 10. The Drug uptake in series [2] is reported as 0.54 % ID/g; in [3], 1.69 % ID/g; in series [4] it was 0.49 % ID/g; in [5], 0.25 % ID/g; in series [16], “Active”; in series [6], 69 kBq/cm3. The Drug uptake entry is “Active” in series [9]; “Active” in series [10]; 59 kBq/cm3 in series [11]; “Active” in [12]; “Active” in series [13]; “Active” in series [14]. Moreover, in [15], the Drug uptake entry is recorded as “Active”. Also, the Drug excretion entry in [7] and in series [8] was “Active” throughout. The remaining at 2 h in [17] and in series [18] was 97.1% each time.
As to `CCN(CC)c1ccc2c(-c3ccccc3C(=O)OCCC[18F])c3ccc(=[N+](CC)CC)cc-3oc2c1.Cc1ccc(S(=O)(=O)[O-])cc1`, in series [1], the Kp at 1 h was 26.4. The Drug uptake was 0.3 % ID/g in [2]; 2.53 % ID/g in [3]; 0.55 % ID/g in series [4]; 0.05 % ID/g in [5]; 66 kBq/cm3 in series [6]; “Active” in [9]. The Drug uptake entry was “Active” in series [10] and 65 kBq/cm3 in [11]. Further, the Drug excretion entry in series [7] and in series [8] was “Active” in each case. The remaining at 2 h in series [17] is 99%.
In the case of `CCN(CC)c1ccc2c(-c3ccccc3C(=O)OCC[18F])c3ccc(=[N+](CC)CC)cc-3oc2c1.Cc1ccc(S(=O)(=O)[O-])cc1`, the results for the Ratio in series [19], in series [20] and in series [21] were 4.6, 2.3 and 1.6, respectively. Besides, the Kp at 1 h in [1] was 25.8. Besides, the Drug uptake in [2] was 0.16 % ID/g; in series [3], 2.4 % ID/g; in series [4], 0.89 % ID/g; in series [5], 0.08 % ID/g; in series [9] it was “Active”. Also, the remaining at 2 h in series [18] stood at 25%.
In the case of `[18F]c1ccc([P+](c2ccccc2)(c2ccccc2)c2ccccc2)cc1` [BFPET F-18], in series [22], the Kp at 5 min amounted to 11. The Kp at 1 h in series [23] is 75. For the same molecule, the Ratio in [24] worked out at 9.2.
As to `CC(C)(C)n1ncc(OCc2ccc(COCC[18F])cc2)c(Cl)c1=O` [FLURPIRIDAZ F 18], the Kp at 1 h in [23] stood at 13.7. Besides, the figures for the Ratio in series [24] and in series [25] were 3.7 and 5.4, respectively.
